# Source: PubChem (several laboratories)
# Only some compounds are listed: those with a hit (about 5.1% of all), similar ones and a draw of the others.
# STAT3 activator – activators of IL-6 induced STAT3 signaling; activation (% of control), % at 5.6 µM; actives 0.91% (n = 190,000); U3A cells, IL-6 STAT3-luciferase reporter, luminescence; 100% = signal with IL-6 EC80 alone; AID 871;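 active = activation above the screen-wide mean of compound activation plus 3 SD, cut at about 130% in these data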;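 note: 0% = background luminescence of wells with medium and substrate only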
#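 Assay system – human STAT1-deficient U3A cells with stable STAT3-luciferase reporter · Also added – IL-6 (33 ng/mL) · Schedule – compound 1 h, then IL-6 6 h at 37 °C · Technique – reporter luminescence signal · Evaluation – % activation versus median of IL-6-stimulated wells · Benchmarks – IL-6-only wells as 100% reference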
# STAT1 blocker – reduces IFN-gamma driven STAT1 reporter signal; actives 0.35% (n = 200,000); inhibition, % at 5.5 µM; NIH 3T3 STAT1-luciferase reporter, luminescence; AID 920;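 active = inhibition above a set limit, the mean inhibition across all tested compounds plus 3 SD, cut at about 34% in these data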;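 note: 0% = IFN-gamma with DMSO and 100% = IFN-gamma with 300 µM nifuroxazide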
# NF-kB expr up – NF-kB expression increase, human neuronal cells; fold change at 12.5 µM; AID 1239; NF-kB reporter expression; hits give high values; actives 1.6% (n = 190,000); in the data active = fold change above about 3.3
# STAT3 inh – inhibitors of IL-6 induced STAT3 signaling. U3A cells, IL-6 STAT3-luciferase reporter, luminescence; host cell line lacks STAT1. inhibition, % at 5.5 µM. AID 862. actives 0.89% (n = 190,000);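 active = inhibition above the mean inhibition across all screened compounds plus 3 SD, cut at about 44% in these data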;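 note: 0% = DMSO only wells and 100% = 100 µM nifuroxazide control wells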
# STAT1 activator – increases IFN-gamma driven STAT1 reporter signal | NIH 3T3 STAT1-luciferase reporter, luminescence; 100% = IFN-gamma alone, no compound | activation (% of control), % at 5.5 µM | actives 2.6% (n = 200,000) | AID 932;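 active = activation above the screen-wide mean activation plus 3 SD, cut at about 130% in these data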;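 note: raw ratio to IFN-gamma control signal so 100% means no change and 0% no light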
# APP 5'UTR act – activates APP 5'UTR luciferase reporter; activation, % at 2 µM; SH-SY5Y APP 5'UTR luciferase reporter, luminescence; zero percent = DMSO vehicle wells; actives 1% (n = 190,000);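 active = activation above a set limit, based on mean plus 3 SD of controls, cut at about 140% in these data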
# * marks the source's active call; other numbers are inactive results; / = no result shown; ! = repeats disagree.
SMILES,STAT3 activator,STAT1 blocker,NF-kB expr up,STAT3 inh,STAT1 activator,APP 5'UTR act
CCc1cc2c(=O)n(-c3ccc(Br)cc3)cnc2s1,95.3,-43.5,2.38,6.7,136.8*,12.8
Cc1cc(C)cc(NC(=S)Nc2ccccn2)c1,126.8,4.3,1.1,-26.5,96.2,11.8
CCOC(=O)N1CCN(C(=O)CCl)CC1,101.7,22.9,1.07,7.4,79.0,-19.2
COc1ccc(N2C(=O)CC(Sc3ccccc3C(=O)O)C2=O)c([N+](=O)[O-])c1 (stereo not drawn),98.7,2.0,1.16,8.5,96.2,-27.6
Cc1cc(N=Cc2c(O)ccc3ccccc23)no1,134.8*,9.8,0.98,-34.0,91.0,-8.9
O=C(O)c1ccc(Nc2nc3c(s2)CCCC3)cc1,32.4,68.8*,3.52*,80.1*,35.9,64.9
Cc1cc(C)cc(N(C(=O)CCC(=O)Nc2ccccn2)C(C(=O)NC(C)C)c2ccc(O)cc2)c1 (stereo not drawn),91.2,3.6,1,15.2,96.3,-16.0
COc1cccc(/C=N/Nc2ncnc(N)c2[N+](=O)[O-])c1OC,28.4,58.9*,1.71,86.5*,45.9,85.5
c1ccc(CC(Nc2ccccn2)c2ccccc2)cc1 (stereo not drawn),101.0,10.9,1.27,1.1,89.4,3.8
Cc1cn(C(=O)c2ccccc2)c(=S)n1-c1ccc(Br)cc1,96.2,4.0,1.18,6.6,96.3,-18.6
COc1ccc(CCNC(=O)/C(C#N)=C/c2cccc(OCc3ccccc3)c2)cc1OC,90.0,-3.0,0.7,13.7,102.7,16.6
Cc1ccc2c(c1)sc(=NC(=O)c1cccs1)n2C,31.7,81.4*,2.23,88.1*,24.0,219.8*
Cc1oc(-c2cccc3ccccc23)nc1CN1CCN(c2ncnc3ccccc23)CC1,92.7,10.6,0.55,15.2,88.3,-11.1
Cc1ccc(N=Nc2c(C)[nH]n(C(N)=S)c2=O)cc1C,120.3,-14.5,4.77*,-23.5,113.0,96.1
O=C(Nc1nccs1)c1cc2c(s1)CCCCC2,20.9,70.4*,1.38,95.2*,35.2,37.1
CCc1ccc(/C=C2\SC(=S)N(CCC(=O)N3CCN(C)CC3)C2=O)cc1,99.4,-7.0,3.34*,11.9,105.5,-9.4
CC(=O)Nc1nc(C2COc3ccccc3O2)cs1 (stereo not drawn),89.5,-49.9,4.96*,22.2,144.9*,168.0*
COC(=O)c1ccccc1OCCCOc1ccc(C=O)cc1OC,130.3,-37.6,1.24,-37.6,134.3*,90.7
CCOc1nc(Nc2ccc(OC)c(Cl)c2)nc(OCC)n1,86.6,-1.7,0.37,16.0,99.3,-11.6
CCN(CC)C(=N)N1c2ccccc2CCC1C (stereo not drawn),104.8,0.3,1.09,-4.4,98.3,2.6
COc1ccc(C(=O)Nc2cccc(N(C)S(C)(=O)=O)c2)cc1OC,107.6,-17.6,1.66,-6.9,114.6,27.5
Cc1ccccc1N(CC(=O)Nc1ccc(F)cc1)S(C)(=O)=O,89.2,-3.9,1.24,17.2,105.1,10.4
CCCCCn1cnc2sc(-c3ccccc3)cc2c1=O,97.1,-54.2,4.81*,14.5,148.8*,4.3
COc1ccc(N=C2NC(=O)S/C2=C\c2ccc(N(C)C)cc2)cc1,107.1,-34.9,1.61,-3.4,131.8*,22.7
COc1ccc(OCc2nc3ccccc3[nH]2)cc1,104.3,-18.3,3.95*,2.1,116.9,/
SMILES,STAT3 activator,STAT1 blocker,NF-kB expr up,STAT3 inh,STAT1 activator,APP 5'UTR act
Cc1cc(C)nc(N2CCCC(C(=O)NCc3ccccc3F)C2)n1 (stereo not drawn),100.1,5.0,0.97,5.5,95.0,1.3
Cc1onc(-c2c(Cl)cccc2Cl)c1C(=O)N1CCc2ccccc2C1,103.0,4.8,0.93,1.2,95.6,-0.2
CCc1ccc(NC(=S)NC(=O)CC(C)C)cc1,113.2,-32.3,2.19,-12.8,128.9*,60.9
S=C(NCc1ccco1)N/N=C/c1ccccc1Cl,113.3,2.0,1.03,-11.2,98.2,6.0
O=C(Nc1ccccc1)N1CCc2ccccc21,87.2,-47.0,6.54*,18.3,146.0*,102.2
CN1CCN(c2ccc(Cl)cc2NC(=O)CCN2C(=O)c3ccccc3C2=O)CC1,112.3,6.2,1.18,-11.2,93.2,-7.1
CCCCc1c(C)nc2ccccc2c1SCCC(=O)O,105.7,-4.0,1.18,-5.7,102.7,3.1
Fc1ccc(CSc2nc3ccccc3[nH]2)cc1,89.5,-31.8,4.79*,12.9,129.3*,79.1
O=C(COc1ccc(F)cc1)N1CCC(c2ccccc2)C1 (stereo not drawn),110.9,-39.5,2,-9.1,135.8*,47.1
CCOc1ccccc1C(=O)N1CCN(c2cccc(Cl)c2)CC1,122.1,-5.1,4*,-24.8,104.8,-94.5
CCOC(=O)c1sc(-c2ccccc2)nc1C,104.3,-41.7,1.39,-0.2,134.9*,40.9
Cc1ccnn1CCC(=O)N1CCCC(CCC(=O)N2CCN(c3ccccn3)CC2)C1 (stereo not drawn),97.1,-6.8,1.02,8.3,104.5,19.5
O=C(COC(=O)Cc1ccc(Cl)cc1Cl)Nc1ccccc1OC(F)F,103.7,7.0,1.23,-1.5,93.8,3.4
C=C(C)COc1ccc2c3c(c(=O)oc2c1OCC(=C)C)CCC3,97.5,0.1,3.52*,7.0,99.9,-12.2
COc1ccc(Nc2ncnc3ccccc23)cc1,103.0,-33.5,2.38,-3.5,129.4*,51.9
Cc1cc(C(=O)CSc2cccc[n+]2[O-])c(C)n1-c1ccccc1,68.3,11.4,3.81*,42.5,89.7,148.9*
COc1ccc(CNc2oc(-c3ccccc3)nc2C#N)cc1,98.7,-1.6,0.95,1.8,102.4,-6.3
CCOC(=O)c1sc(=NC(=O)c2cccs2)n(C)c1C,128.3,-35.7,5.39*,-24.0,132.9*,140.9*
Clc1ccccc1N/N=C/c1ccc2c(c1)OCO2,105.9,-39.0,3.13,-2.9,135.4*,113.6
COc1ccc(/C=C/C(=O)NC2=NCCS2)cc1OC,101.7,-34.6,1.44,-0.2,132.1*,13.7
CC/C(=N\NC(=O)c1ccoc1C)c1ccc(C)o1,105.5,-33.7,2,-3.9,130.1*,114.2
CC(=O)Nc1ccc(NC2=C/C(=N/S(=O)(=O)c3cccs3)c3ccccc3C2=O)cc1,46.2,90.2*,0.16,65.5*,15.4,-34.9
COc1cccc(CN(C)CC(=O)Nc2ccccc2N2CCOCC2)c1OC,98.6,8.7,1.24,7.0,90.7,11.8
COc1ccc(NC(=S)NNC(=O)c2cccs2)cc1,103.3,-16.8,1.62,-2.6,115.1,42.1
CCOC(=O)COc1c(/C=N\O)cc(Cl)cc1OC,89.0,0.8,1.08,19.9,98.9,-1.7
CCOC(=O)c1cnc2ccc(OCC)cc2c1N(C)Cc1ccccc1,104.2,-9.2,1.07,-7.7,108.2,-11.2
COc1ccc(-c2cn3ccccc3n2)cc1OC,173.3*,-32.5,2.29,-82.4,129.5*,104.4
COc1ccc(-n2c(-c3ccc(Br)cc3)c[n+]3c2CCC3)cc1,83.2,21.1,0.9,22.0,79.0,-7.0
